In ChEMBL document CHEMBL3414428, “Bond-based bilinear indices for computational discovery of novel trypanosomicidal drug-like compounds through virtual screening” (Eur J Med Chem, 2015):

Tests used:
J774 = assay: Cytotoxicity against mouse J774 cells assessed as cell viability after 48 hrs by resazurin assay; assay type: cell-based; conditions: J774, 48 h
Procedure, shortened: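 J774 macrophages grown in RPMI 1640 with 10% heat-inactivated FBS, penicillin and streptomycin at 37 °C, 5% CO2, and harvested pre-confluence with trypsin. Seeded at 5x10^4 cells/well and left to attach 24 h. Exposed to a range of drug concentrations for 48 h. Resazurin solution (2 mM stock, in PBS pH 7) added for 3 h. Absorbance read at 490 and 595 nm with background subtracted. Triplicates; %C and IC50 calculated.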

[1] = Selectivity ratio of IC50 for mouse J774 cells to IC50 for epimastigote stage of Trypanosoma cruzi CL-B5; assay type: ADME, cell-based; conditions: J774 cells versus Trypanosoma cruzi CL-B5 epimastigotes, read-out: Ratio IC50
Trypanosoma cruzi = assay: Trypanosomicidal activity against epimastigote stage of Trypanosoma cruzi CL-B5 after 72 hrs by beta-galactosidase reporter gene assay; assay type: functional, organism-based; conditions: CL-B5, 72 h
Procedure, shortened: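 Epimastigotes from cultures not yet in stationary phase, seeded at 2 x 10^5/mL with drugs at 28 °C for 72 h. CPRG then added (200 µM final) for 6 h at 37 °C and absorbance read at 595 nm. Each concentration tested in triplicate, two independent experiments; IC50 and AE% calculated.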

| SMILES | IC50 (J774) | selectivity ratio [1] | IC50 (Trypanosoma cruzi) |
| --- | --- | --- | --- |
| Oc1ccc(CCc2ccccc2)cc1 | 407 µM | 3.3 | 123 µM |
| COc1ccc(OC)c(CCc2ccccc2)c1 | > 256 µM | 5.5 | 46.5 µM |
| COc1ccc(OC)c(C(=O)O)c1 | > 256 µM | – | > 256 µM |
| COc1ccc(OC)c(CO)c1 | > 256 µM | – | > 256 µM |
| C=Cc1cc(OC)ccc1OC | > 256 µM | – | > 256 µM |
| O=C(O)c1cc(O)ccc1O [GENTISIC ACID] | > 256 µM | – | > 256 µM |
| Oc1ccc(O)cc1 [HYDROQUINONE] | 123 µM | 6.3 | 19.5 µM |
| Oc1ccc(CCc2cccc(O)c2)cc1 [LUNULARIN] | > 512 µM | 3.4 | 152 µM |
| COC(=O)c1cc(O)ccc1O [METHYL 2,5-DIHYDROXYBENZOATE] | > 256 µM | 2.6 | 98 µM |
| COC(=O)c1cc(O)cc(O)c1 [METHYL 3,5-DIHYDROXYBENZOATE] | > 256 µM | – | > 256 µM |
